Tests used:
[1] = test system: BT-549; assay: Cytotoxicity against human BT549 cells assessed as cell growth at 10^-5 M after 48 hrs by SRB assay; format: functional; settings: BT-549, 48 h, read-out: Activity
Method in brief: (§1)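 NCI 60-cell-line primary one-dose screen across nine tumour subpanels. Compound added at a single concentration of 10^-5 M and cultures incubated 48 h. Endpoint was sulforhodamine B protein staining read spectrophotometrically, with growth expressed as percent of untreated control cells.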

[2] = test system: DU-145; assay: Cytotoxicity against human DU145 cells assessed as cell growth at 10^-5 M after 48 hrs by SRB assay; format: functional; settings: DU-145, 48 h, read-out: Activity; method in brief: as §1
[3] = test system: SN12C; assay: Cytotoxicity against human SN12C cells assessed as cell growth at 10^-5 M after 48 hrs by SRB assay; format: functional; settings: read-out: Activity
Method in brief: (§2)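 NCI-60 one-dose screen across nine tumour subpanels. Each agent added once at 10^-5 M, cultures incubated 48 h. Endpoint is sulforhodamine B protein staining read spectrophotometrically. Output is percent growth of treated cells relative to untreated controls.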

[4] = test system: TK-10; assay: Cytotoxicity against human TK10 cells assessed as cell growth at 10^-5 M after 48 hrs by SRB assay; format: functional; settings: TK-10, 48 h, read-out: Activity; method in brief: as §2
[5] = test system: UACC-62; assay: Cytotoxicity against human UACC62 cells assessed as cell growth at 10^-5 M after 48 hrs by SRB assay; format: functional; settings: UACC-62, 48 h, read-out: Activity; method in brief: as §2
[6] = test system: SK-MEL-28; assay: Cytotoxicity against human SK-MEL-28 cells assessed as cell growth at 10^-5 M after 48 hrs by SRB assay; format: functional; settings: SK-MEL-28, 48 h, read-out: Activity; method in brief: as §2
[7] = test system: M14; assay: Cytotoxicity against human M14 cells assessed as cell growth at 10^-5 M after 48 hrs by SRB assay; format: functional; settings: M14, 48 h, read-out: Activity; method in brief: as §1
[8] = test system: HCC 2998; assay: Cytotoxicity against human HCC2998 cells assessed as cell growth at 10^-5 M after 48 hrs by SRB assay; format: functional; settings: HCC 2998, 48 h, read-out: Activity; method in brief: as §1
[9] = test system: NCI-H322M; assay: Cytotoxicity against human NCI-H322M cells assessed as cell growth at 10^-5 M after 48 hrs by SRB assay; format: functional; settings: read-out: Activity; method in brief: as §1
[10] = test system: K562; assay: Cytotoxicity against human K562 cells assessed as cell growth at 10^-5 M after 48 hrs by SRB assay; format: functional; settings: K562, 48 h, read-out: Activity; method in brief: as §1
[11] = test system: MOLT-4; assay: Cytotoxicity against human MOLT4 cells assessed as cell growth at 10^-5 M after 48 hrs by SRB assay; format: functional; settings: MOLT-4, 48 h, read-out: Activity; method in brief: as §1
[12] = test system: CCRF-CEM; assay: Cytotoxicity against human CCRF-CEM cells assessed as cell growth at 10^-5 M after 48 hrs by SRB assay; format: functional; settings: read-out: Activity; method in brief: as §1
[13] = test system: Rattus norvegicus; assay: Gastrointestinal toxicity in albino rat assessed as histopathological analysis at 0.28 mmol/kg, po using haematoxylin and eosin staining by light microscopic analysis; format: organism-based; settings: in vivo
Method in brief: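 Adult male albino rats (120–140 g, Minia University), groups of four, fasted 24 h with water allowed. Oral dose 0.28 mmol/kg suspended in 0.5% aqueous CMC; vehicle-only controls. Gastric sections dewaxed, stained with haematoxylin 5–7 min, differentiated in 1% HCl/70% alcohol, counterstained with 1% eosin 10 min. Cleared in xylene, mounted, examined by light microscopy at ×400.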

[14] = test system: Rattus norvegicus; assay: Antiinflammatory activity in albino rat assessed as inhibition of carrageenan-induced paw edema at 0.28 mmol/kg, po after 3 hrs relative to control; format: functional
Method in brief: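 Adult male albino rats (120–140 g), four per group, fasted 24 h with water allowed. Test agent suspended in 0.5% w/v aqueous CMC and given orally at 0.28 mmol/kg; controls received CMC alone. After 30 min, 0.1 mL fresh 1% carrageenan in saline was injected subplantar into the right hind paw and saline into the left. Paw thickness was measured by Vernier caliper; % inhibition = [(VR−VL)control − (VR−VL)treated]/(VR−VL)control ×100. Mean ± SEM, one-way ANOVA.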

| Compound | growth at 10 µM [1] [%] | growth at 10 µM [2] [%] | growth at 10 µM [3] [%] | growth at 10 µM [4] [%] | growth at 10 µM [5] [%] | growth at 10 µM [6] [%] | growth at 10 µM [7] [%] | growth at 10 µM [8] [%] | growth at 10 µM [9] [%] | growth at 10 µM [10] [%] | growth at 10 µM [11] [%] | growth at 10 µM [12] [%] | Activity [13] | inhibition in vivo at 280 µmol/kg [14] [%] |
| --- | --- | --- | --- | --- | --- | --- | --- | --- | --- | --- | --- | --- | --- | --- |
| CCn1c(SC/C(=N/O)c2ccccc2)nnc1-c1ccc(OC)c(OC)c1 | 134 | 112 | 99.5 | 106 | 95.5 | 103 | 126 | 104 | 99.4 | 93.4 | 87.4 | 98 | Non-toxic | 71 |
| O/N=C(/CSc1nnc(-c2ccccc2)n1-c1ccccc1)c1ccccc1 | 111 | 99.2 | 99.7 |  | 87.7 | 118 | 103 | 121 |  | 74.6 | 84.8 | 91 |  | 65 |
| COc1ccc(-c2nnc(SC/C(=N/O)c3ccccc3)n2-c2ccccc2)cc1 | 90.5 | 119 | 97.9 | 113 | 94.3 | 117 | 106 | 112 | 102 | 82.1 | 70.3 | 83.5 |  | 63 |
| COc1ccc(-c2nnc(SC/C(=N/O)c3ccccc3)n2-c2ccccc2)cc1OC | 92.4 | 114 | 94.5 | 123 | 89.5 | 113 | 98.9 | 114 | 103 | 88.7 | 81.8 | 84.4 |  | 67 |
| COc1cc(-c2nnc(SC/C(=N/O)c3ccccc3)n2-c2ccccc2)cc(OC)c1OC | 85.3 | 123 | 95.8 | 116 | 84 | 90.3 | 108 | 108 | 104 | 85.2 | 81.7 | 88.5 |  | 64 |
| C=CCn1c(SC/C(=N\O)c2ccccc2)nnc1-c1ccc(OC)c(OC)c1 | 124 | 114 | 98.2 | 112 | 99.9 | 99 | 123 | 100 | 96.6 | 90.8 | 85.3 | 98.3 |  | 58 |
| CCn1c(SC/C(=N/O)c2ccccc2)nnc1-c1ccccc1 | 115 | 107 | 88.5 |  | 86.2 | 106 | 109 | 96.6 |  | 86 | 94.8 | 88.9 |  | 72 |
